We go through six compounds from ChEMBL document CHEMBL1149670, “Fluorine-containing aryloxyethyl thiocyanate derivatives are potent inhibitors of Trypanosoma cruzi and Toxoplasma gondii proliferation” (Bioorg Med Chem Lett, 2007).

Experiment [1] has as its system Trypanosoma cruzi. Briefly: Antiparasitic activity against Trypanosoma cruzi Y infected gamma irradiated L6E9 myoblast. The settings on record: L6E9, light or radiation study.
Experiment [2] deals with Trypanosoma cruzi. Briefly: Antiparasitic activity against Trypanosoma cruzi Y amastigotes infected gamma irradiated L6E9 myoblast. The settings on record: L6E9, light or radiation study. Type of experiment: functional, organism-based. The method in brief:
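Gamma-irradiated L6E9 myoblasts were kept in DMEM with 20% FCS for 24 h at 37 °C and 5% CO₂. They were then infected with Y-strain trypomastigotes or amastigotes (4.17 × 10⁶/well) for 2 h at 37 °C and 7% CO₂, then washed. [5,6-³H]uracil and aqueous drug solutions were added for 72 h. TCA-precipitable counts were taken on day 3, and percent inhibition was calculated from cpm differences versus control.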

Another experiment has as its system Toxoplasma gondii. Briefly: Antiparasitic activity against Toxoplasma gondii tachyzoites m2m3 infected HFF cells. The format is functional, organism-based. The method in brief:
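YFP-expressing m2m3 tachyzoites, filtered and needle-passed, were inoculated at 10⁴/ml onto confluent HFF monolayers. Medium was DMEM with 10% fetal bovine serum, 2 mM glutamine and 1 mM pyruvate, with drugs serially diluted in it. Plates were held at 37 °C and read daily for fluorescence from the bottom (ex 510, em 540 nm). IC50 came from fitting I = Imax·C/(IC50 + C), with Imax = 100%.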

Values after ≈ are worked out from the molar mass of the structure shown. Where only a bound is given, the exact number is not on record here.

The term IC50 denotes the concentration at which inhibition is half-maximal. Consider `Fc1ccc(Oc2ccc(OCCOC3CCCCO3)cc2)cc1` (stereo unspecified), for which the IC50 with Trypanosoma cruzi [1] is more than 20 µg/mL; in the experiment on Trypanosoma cruzi [2] it was 14.4 µM; in the experiment on Toxoplasma gondii, 6.16 µM.

Regarding `N#CSCCOc1ccc(Oc2cccc(F)c2)cc1`, the values for the half-maximal inhibitory concentration (IC50) in the experiment on Trypanosoma cruzi [1], in the experiment with Trypanosoma cruzi [2] and with Toxoplasma gondii were 1.74 µg/mL (≈ 6.01 µM), 4.3 µM and 15.8 µM, respectively.

Take `Fc1cccc(Oc2ccc(OCCOC3CCCCO3)cc2)c1` (stereo unspecified): the IC50 was more than 20 µg/mL in the experiment on Trypanosoma cruzi [1], 19 µM in the experiment on Trypanosoma cruzi [2] and 3.99 µM in the experiment on Toxoplasma gondii.

Take `N#CSCCOc1ccc(Oc2ccccc2)cc1`: the IC50 in the experiment with Trypanosoma cruzi [1] came out at 2.6 µg/mL (≈ 9.58 µM); with Trypanosoma cruzi [2], 12 µM; in the experiment on Toxoplasma gondii, 2.8 µM.

Turning to `N#CSCCOc1ccc(Oc2ccc(F)cc2)cc1`, the IC50 with Trypanosoma cruzi [1] stood at 1.95 µg/mL (≈ 6.74 µM); with Trypanosoma cruzi [2], 3.7 µM; in the experiment with Toxoplasma gondii, 3.85 µM.

In the case of `O=C1C(O)=C([C@H]2CC[C@H](c3ccc(Cl)cc3)CC2)C(=O)c2ccccc21` [ATOVAQUONE], the IC50 with Toxoplasma gondii was 0.29 µM.
